Calls of active or inactive are those of the source. No cut-off for these calls is given here.
Experiments:
[1] = tested on: Jurkat; experiment: Cell cycle arrest in human Jurkat E6-1 cells assessed as accumulation at G0/G1 phase at 9.3 uM after 24 hrs by FACS flow cytometry; assay type: functional
How it was run: (§1)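 Jurkat E6 cells cultured in RPMI 1640 with 10% FBS at 37 °C, 5% CO2. Compounds serially diluted in medium, starting 50% above the M21 IC50. 4.0 × 10^5 cells were exposed for 24 h. Cells were washed with PBS, chicken red blood cells added as internal standard, and fixed in ice-cold EtOH. After 1 h on ice in PBS with 1 μg/mL DAPI, phase distribution was read by flow cytometry. DMSO-treated cells served as control.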

[2] = tested on: Jurkat; experiment: Cell cycle arrest in human Jurkat E6-1 cells assessed as accumulation at S phase at 9.3 uM after 24 hrs by FACS flow cytometry; assay type: functional
How it was run: (§2)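 Jurkat E6 T-lymphoblasts in RPMI 1640 with 10% FBS, 37 °C, 5% CO2. […] Chicken red blood cells were added as internal standard. Cells were fixed in ice-cold EtOH and stained with 1 μg/mL DAPI on ice for 1 h before flow cytometry of phase distribution. Vehicle control was 0.5% DMSO.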

[3] = tested on: HT-29; experiment: Cytotoxicity against human HT-29 cells after 48 hrs by SRB assay; assay type: functional, cell-based; conditions: HT-29, 48 h
How it was run: (§3)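 NCI sulforhodamine B protocol. Cells were grown in high-glucose DMEM with 5% FBS and seeded per well at 4 × 10^3 (HT-29), 3.5 × 10^3 (M21) or 3 × 10^3 (MCF-7), then allowed 24 h to attach. Serial dilutions from 200 μM to 780 nM final were applied in DMSO <0.5% for 48 h. Cells were fixed with cold TCA (10% final) and stained with SRB, with absorbance read at 530–568 nm. Growth inhibition was computed against day-0 plates, giving the 50% inhibitory concentration. At least two experiments in triplicate, CV <10%.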

[4] = tested on: HT-1080; experiment: Antitumor activity against human HT1080 cells xenografted in chicken chorioallantoic membrane assessed as inhibition of tumor growth at 30 ug per egg, iv administered on day 11 measured on day 17 by CAM assay; assay type: functional
How it was run: (§4)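 HT-1080 fibrosarcoma cells (3.5 × 105/egg) were applied onto freshly exposed CAM of fertilized chicken eggs. On day 11, drug from a DMSO stock was diluted in Cremophor EL/99% ethanol/PBS (1/1/14 v/v) and 100 μL was injected into a vein under the CAM. Groups of 10–12 eggs were kept to day 17, embryos were euthanized at 4 °C for ≥4 h, and tumor wet weight was recorded.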

[5] = tested on: M21; experiment: Cytotoxicity against human M21 cells after 48 hrs by SRB assay; assay type: functional, cell-based; conditions: M21, 48 h; how it was run: as §3
[6] = tested on: M21; experiment: Induction of DNA damage response in human M21 cells assessed as phosphorylation of H2AX into gammaH2AX at IC50 after 24 hrs by DAPI staining-based immunofluorescence assay; assay type: functional, cell-based
How it was run: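 M21 cells (1 × 10^5) on fibronectin-coated coverslips, grown 24 h, then exposed to agent for 24 h at 37 °C; 0.5% DMSO control. Fixed with 3.7% formaldehyde and permeabilized with 0.1% saponin/3% BSA. Probed with mouse anti-H2AX pS139 antibody for 2 h at room temperature. Nuclei counterstained with DAPI; nuclear γH2AX foci viewed by epifluorescence microscopy.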

[7] = tested on: Jurkat; experiment: Cell cycle arrest in human Jurkat E6-1 cells assessed as accumulation at G2/M phase at 9.3 uM after 24 hrs by FACS flow cytometry; assay type: functional
How it was run: (§5)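 Jurkat E6 cells grown in RPMI 1640 with 10% FBS at 37 °C, 5% CO2. Compounds were serially diluted in medium starting 50% above the M21 IC50. 4.0 × 10^5 cells were exposed for 24 h, then washed and spiked with chicken red blood cells as internal standard. Cells were fixed in ice-cold ethanol, stained with 1 μg/mL DAPI on ice for 1 h, and phase distribution was read by flow cytometry. The control was 0.5% DMSO.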

[8] = tested on: MCF7; experiment: Cytotoxicity against human MCF7 cells after 48 hrs by SRB assay; assay type: functional, cell-based; conditions: MCF7, 48 h; how it was run: as §3
[9] = tested on: Jurkat; experiment: Cell cycle arrest in human Jurkat E6-1 cells assessed as accumulation at G2/M phase at 6.6 uM after 24 hrs by FACS flow cytometry; assay type: functional; how it was run: as §5
[10] = tested on: Jurkat; experiment: Cell cycle arrest in human Jurkat E6-1 cells assessed as accumulation at G0/G1 phase at 6.6 uM after 24 hrs by FACS flow cytometry; assay type: functional; how it was run: as §1
[11] = tested on: Jurkat; experiment: Cell cycle arrest in human Jurkat E6-1 cells assessed as accumulation at S phase at 6.6 uM after 24 hrs by FACS flow cytometry; assay type: functional; how it was run: as §2
[12] = tested on: Jurkat; experiment: Cell cycle arrest in human Jurkat E6-1 cells assessed as accumulation at G0/G1 phase at 24 uM after 24 hrs by FACS flow cytometry; assay type: functional; how it was run: as §1
[13] = tested on: Jurkat; experiment: Cell cycle arrest in human Jurkat E6-1 cells assessed as accumulation at G2/M phase at 24 uM after 24 hrs by FACS flow cytometry; assay type: functional; how it was run: as §5
[14] = tested on: Jurkat; experiment: Cell cycle arrest in human Jurkat E6-1 cells assessed as accumulation at S phase at 24 uM after 24 hrs by FACS flow cytometry; assay type: functional; how it was run: as §5
[15] = tested on: Jurkat; experiment: Cell cycle arrest in human Jurkat E6-1 cells assessed as accumulation at G2/M phase at 17 uM after 24 hrs by FACS flow cytometry; assay type: functional; how it was run: as §5
[16] = tested on: Jurkat; experiment: Cell cycle arrest in human Jurkat E6-1 cells assessed as accumulation at G0/G1 phase at 17 uM after 24 hrs by FACS flow cytometry; assay type: functional; how it was run: as §1
[17] = tested on: Jurkat; experiment: Cell cycle arrest in human Jurkat E6-1 cells assessed as accumulation at S phase at 17 uM after 24 hrs by FACS flow cytometry; assay type: functional; how it was run: as §5
[18] = tested on: Jurkat; experiment: Cell cycle arrest in human Jurkat E6-1 cells assessed as accumulation at G2/M phase at 0.84 uM after 24 hrs by FACS flow cytometry; assay type: functional; how it was run: as §1
[19] = tested on: Jurkat; experiment: Cell cycle arrest in human Jurkat E6-1 cells assessed as accumulation at G0/G1 phase at 0.84 uM after 24 hrs by FACS flow cytometry; assay type: functional; how it was run: as §1
[20] = Toxicity in fertilized chicken embryo assessed as mortality rate at 30 ug per egg, iv administered on day 11 measured on day 17 by CAM assay; assay type: organism-based, Gallus gallus; conditions: in vivo, read-out: Activity
How it was run: (§6)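 Fertilized chicken eggs grafted on the CAM with HT-1080 cells (3.5 × 105/egg) received a 100 μL intravenous injection under the CAM on day 11. The drug was diluted in Cremophor EL/99% ethanol/PBS (1/1/14 v/v). Groups held 10–12 eggs and were incubated until day 17, when dead embryos and signs of toxicity were counted per group.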

[21] = tested on: Jurkat; experiment: Cell cycle arrest in human Jurkat E6-1 cells assessed as accumulation at S phase at 0.84 uM after 24 hrs by FACS flow cytometry; assay type: functional; how it was run: as §5
[22] = tested on: Jurkat; experiment: Cell cycle arrest in human Jurkat E6-1 cells assessed as accumulation at G2/M phase at 1.2 uM after 24 hrs by FACS flow cytometry; assay type: functional; how it was run: as §1
[23] = tested on: Jurkat; experiment: Cell cycle arrest in human Jurkat E6-1 cells assessed as accumulation at S phase at 1.2 uM after 24 hrs by FACS flow cytometry; assay type: functional; how it was run: as §5
[24] = tested on: Jurkat; experiment: Cell cycle arrest in human Jurkat E6-1 cells assessed as accumulation at G0/G1 phase at 1.2 uM after 24 hrs by FACS flow cytometry; assay type: functional; how it was run: as §1
[25] = Toxicity in fertilized chicken embryo assessed as mortality rate at 10 ug per egg, iv administered on day 11 measured on day 17 CAM assay; assay type: organism-based, Gallus gallus; conditions: in vivo, read-out: Activity; how it was run: as §6
[26] = tested on: HT-1080; experiment: Antitumor activity against human HT1080 cells xenografted in chicken chorioallantoic membrane assessed as inhibition of tumor growth at 10 ug per egg, iv administered on day 11 measured on day 17 by CAM assay; assay type: functional; how it was run: as §4

CCc1ccccc1OS(=O)(=O)c1ccc(NC(=O)NCCCl)cc1
Activity [1]: 6% | Activity [2]: 77% | IC50 [3]: 17 µM | TGI [4]: 49% | IC50 [5]: 13 µM | Activity [6]: Active | Activity [7]: 17% | IC50 [8]: 19 µM

CCCc1ccccc1OS(=O)(=O)c1ccc(NC(=O)NCCCCl)cc1
Activity [9]: 8% | IC50 [5]: 13 µM | Activity [10]: 25% | Activity [6]: Active | Activity [11]: 67% | IC50 [8]: 15 µM

Cc1ccccc1OS(=O)(=O)c1cccc(NC(=O)NCCCl)c1
Activity [12]: 45% | IC50 [3]: 33 µM | IC50 [5]: 40 µM | Activity [13]: 11% | Activity [14]: 44%

COc1ccc(OS(=O)(=O)c2ccc(NC(=O)NCCCl)cc2)cc1
Activity [15]: 15% | IC50 [5]: 18 µM | Activity [16]: 43% | Activity [17]: 42% | IC50 [8]: 27 µM

O=C(NCCCl)Nc1ccc(S(=O)(=O)Oc2ccc(O)cc2)cc1
Activity [18]: 20% | Activity [19]: 27% | mortality at 6 days [20]: 15% | IC50 [3]: 1.5 µM | TGI [4]: 69% | IC50 [5]: 1.2 µM | Activity [21]: 53% | IC50 [8]: 1.3 µM

Cc1ccccc1OS(=O)(=O)c1ccc(NC(=O)NCCCl)cc1
Activity [22]: 7% | Activity [23]: 71% | Activity [24]: 22% | mortality at 6 days [25]: 15% | TGI [26]: 60% | IC50 [3]: 4.7 µM | IC50 [5]: 2.8 µM | Activity [6]: Active | IC50 [8]: 4.8 µM

— ChEMBL document CHEMBL2163200, “Synthesis, biological evaluation, and structure-activity relationships of novel substituted N-phenyl ureidobenzenesulfonate derivatives blocking cell cycle progression in S-phase and inducing DNA double-strand breaks” (J Med Chem, 2012)
